According to ChEMBL document CHEMBL1140035, “4"-Benzoylureido-TSAO derivatives as potent and selective non-nucleoside HCMV inhibitors. Structure-activity relationship and mechanism of antiviral action” (J Med Chem, 2008):
In brackets after ≈: the same amount, converted by molar mass. Activity calls are given as the source filed them. The rule behind the calls is not given here.

Key:
Human betaherpesvirus 5 [1] = assay: Antiviral activity against HCMV Davis in HEL cells assessed as reduction of virus-induced cytopathogenicity after 7 days; format: functional, organism-based; settings: Human betaherpesvirus 5, Davis, 168 h
Outline: (§1)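 Confluent HEL fibroblasts were infected with strain AD-169 or Davis at 100 PFU/well. After 2 h, residual virus was removed and medium with serial compound concentrations was added, in duplicate. Plates were held 7 days at 37 °C, fixed with ethanol, and scored microscopically for virus-induced cytopathicity. EC50 is the concentration reducing cytopathicity by 50%.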

Human betaherpesvirus 5 [2] = assay: Antiviral activity against HCMV AD169 in HEL cells assessed as reduction of virus-induced cytopathogenicity after 7 days; format: functional, organism-based; settings: Human betaherpesvirus 5, AD169, HEL, 168 h; outline: as §1
[3] = Cytotoxicity against HEL cells assessed as alteration in cell morphology after 3 days; format: cell-based; settings: human
Outline: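 Minimum cytotoxic concentration: the lowest compound concentration causing a microscopically detectable alteration of HEL cell morphology.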

Human betaherpesvirus 5 [4] = assay: Antiviral activity against HCMV in HEL cells assessed as reduction of virus-induced cytopathogenicity administered at 56 hrs post infection; format: functional, organism-based
Outline: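 Time-of-addition: confluent HEL cultures were infected with about 100 PFU/well of HCMV Davis. Compound dilutions were added at 0 h or at later time points post infection, with one plate set per time point. Seven days after infection, plates were ethanol-fixed and Giemsa-stained. Antiviral effect was scored microscopically and EC50 calculated.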

Murid betaherpesvirus 1 = assay: Antiviral activity against MCMV in mouse C127I cells assessed as reduction of virus-induced cytopathogenicity after 7 days; format: functional, organism-based; settings: Murid betaherpesvirus 1, C127I, 168 h
Outline: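 MCMV Smith strain on confluent C127I cells, run as the HCMV assay: 100 PFU/well for 2 h, inoculum removed, then serial compound concentrations in duplicate for 7 days at 37 °C. Cytopathicity was scored microscopically after ethanol fixation. EC50 is the concentration reducing virus-induced cytopathicity by 50%.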

Human alphaherpesvirus 3 [5] = assay: Antiviral activity against wild-type VZV in HEL cells after 5 days by plaque reduction assay; format: functional, organism-based; settings: Human alphaherpesvirus 3, HEL, 120 h
Outline: (§2)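 Plaque reduction on confluent HEL monolayers infected with 20 PFU/well of cell-associated VZV. After 2 h, inoculum was replaced by compound dilutions in duplicate, with infected-untreated controls. After 5 days, cells were fixed and Giemsa-stained and plaques counted. EC50 is the concentration reducing plaque formation by 50% versus untreated control.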

Human betaherpesvirus 5 [6] = assay: Antiviral activity against ganciclovir-resistant HCMV with DNA polymerase mutant in HEL cells assessed as reduction of virus-induced cytopathogenicity; format: functional, organism-based; settings: Human betaherpesvirus 5, HEL
Outline: (§3)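 Resistant mutants raised in vitro by serial passage of HCMV AD-169 under rising drug concentrations. Confluent HEL fibroblasts infected at 100 PFU/well for 2 h, then the inoculum was removed. Cells were kept with serial compound concentrations in duplicate for 7 days at 37 °C. After ethanol fixation, cytopathicity was scored microscopically. EC50 is the concentration halving virus-induced cytopathicity.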

Human betaherpesvirus 5 [7] = assay: Antiviral activity against (S)-3-hydroxy-2-phosphonomethoxypropyl cytosine-resistant HCMV with DNA polymerase mutant in HEL cells assessed as reduction of virus-induced cytopathogenicity; format: functional, organism-based; settings: Human betaherpesvirus 5, HEL; outline: as §3
Human betaherpesvirus 5 [8] = assay: Antiviral activity against (S)-3-hydroxy-2-phosphonomethoxypropyl adenine-resistant HCMV with DNA polymerase mutant in HEL cells assessed as reduction of virus-induced cytopathogenicity; format: functional, organism-based; settings: Human betaherpesvirus 5, HEL; outline: as §3
Human betaherpesvirus 5 [9] = assay: Antiviral activity against foscarnet-resistant HCMV with DNA polymerase mutant in HEL cells assessed as reduction of virus-induced cytopathogenicity; format: functional, organism-based; settings: Human betaherpesvirus 5, HEL; outline: as §3
Human betaherpesvirus 5 [10] = assay: Antiviral activity against acyclovir-resistant HCMV with DNA polymerase mutant in HEL cells assessed as reduction of virus-induced cytopathogenicity; format: functional, organism-based; settings: Human betaherpesvirus 5, HEL; outline: as §3
Human betaherpesvirus 5 [11] = assay: Antiviral activity against HCMV 6 with […] mutation in HEL cells assessed as reduction of virus-induced cytopathogenicity; format: functional, organism-based; settings: Human betaherpesvirus 5, HEL
Outline: (§4)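 Drug-resistant HCMV clinical isolates from immunocompromised patients, carrying UL97 and/or DNA polymerase mutations. Confluent HEL fibroblasts infected at 100 PFU/well for 2 h, then residual virus was removed. Medium with serial compound concentrations added in duplicate for 7 days at 37 °C. After ethanol fixation, cytopathicity was scored microscopically. EC50 is the concentration reducing cytopathicity by 50%.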

Human betaherpesvirus 5 [12] = assay: Antiviral activity against HCMV 521 with […] and DNA polymerase mutation in HEL cells assessed as reduction of virus-induced cytopathogenicity; format: functional, organism-based; settings: Human betaherpesvirus 5, HEL; outline: as §4
Human betaherpesvirus 5 [13] = assay: Antiviral activity against HCMV 530 with […] and DNA polymerase mutation in HEL cells assessed as reduction of virus-induced cytopathogenicity; format: functional, organism-based; settings: Human betaherpesvirus 5, HEL; outline: as §4
Human alphaherpesvirus 1 = assay: Antiviral activity against HSV1; format: functional, organism-based
[14] = Cytotoxicity against HEL cells assessed as reduction in cell growth after 3 days; format: cell-based; settings: human
Outline: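 HEL cells were seeded at 5 × 10³ cells/well and allowed to proliferate for 24 h. Compound-containing medium was then added at several concentrations for 3 days at 37 °C. Cells were counted with a Coulter counter. CC50, the concentration reducing cell growth by 50% versus untreated controls, was read from plots of cell number (% of control) against concentration.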

Human alphaherpesvirus 2 = assay: Antiviral activity against HSV2; format: functional, organism-based
Human alphaherpesvirus 3 [15] = assay: Antiviral activity against thymidine-kinase deficient VZV in HEL cells after 5 days by plaque reduction assay; format: functional, organism-based; settings: Human alphaherpesvirus 3, HEL, 120 h; outline: as §2
Vaccinia virus = assay: Antiviral activity against vaccinia virus; format: functional, organism-based; settings: Orthopoxvirus vaccinia
Human betaherpesvirus 5 [16] = assay: Inhibition of immediate early antigen expression in HCMV Davis in HEL cells at 48 hrs post infection by flow cytometry; format: functional, organism-based
Outline: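 HEL cells were infected with HCMV Davis, with compound dilutions added at infection and incubation at 37 °C. Cells were acetone-fixed at 4 °C, resuspended in PBS with 5% gelatin, and stained at 37 °C with a mAb against IE proteins 1 and 2. A fluorescein-labelled rabbit anti-mouse IgG was applied for 30 min, cells were fixed in 0.5% formaldehyde and analysed by flow cytometry. Background fluorescence of uninfected cells was subtracted.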

[17] = biological target: T1, DNA polymerase (Human herpesvirus 5) (UniProt A6BMM6); assay: Inhibition of HCMV UL54-encoded DNA polymerase at 5 to 7.5 uM after 60 mins; settings: Human betaherpesvirus 5
T1 sequence (whole entry): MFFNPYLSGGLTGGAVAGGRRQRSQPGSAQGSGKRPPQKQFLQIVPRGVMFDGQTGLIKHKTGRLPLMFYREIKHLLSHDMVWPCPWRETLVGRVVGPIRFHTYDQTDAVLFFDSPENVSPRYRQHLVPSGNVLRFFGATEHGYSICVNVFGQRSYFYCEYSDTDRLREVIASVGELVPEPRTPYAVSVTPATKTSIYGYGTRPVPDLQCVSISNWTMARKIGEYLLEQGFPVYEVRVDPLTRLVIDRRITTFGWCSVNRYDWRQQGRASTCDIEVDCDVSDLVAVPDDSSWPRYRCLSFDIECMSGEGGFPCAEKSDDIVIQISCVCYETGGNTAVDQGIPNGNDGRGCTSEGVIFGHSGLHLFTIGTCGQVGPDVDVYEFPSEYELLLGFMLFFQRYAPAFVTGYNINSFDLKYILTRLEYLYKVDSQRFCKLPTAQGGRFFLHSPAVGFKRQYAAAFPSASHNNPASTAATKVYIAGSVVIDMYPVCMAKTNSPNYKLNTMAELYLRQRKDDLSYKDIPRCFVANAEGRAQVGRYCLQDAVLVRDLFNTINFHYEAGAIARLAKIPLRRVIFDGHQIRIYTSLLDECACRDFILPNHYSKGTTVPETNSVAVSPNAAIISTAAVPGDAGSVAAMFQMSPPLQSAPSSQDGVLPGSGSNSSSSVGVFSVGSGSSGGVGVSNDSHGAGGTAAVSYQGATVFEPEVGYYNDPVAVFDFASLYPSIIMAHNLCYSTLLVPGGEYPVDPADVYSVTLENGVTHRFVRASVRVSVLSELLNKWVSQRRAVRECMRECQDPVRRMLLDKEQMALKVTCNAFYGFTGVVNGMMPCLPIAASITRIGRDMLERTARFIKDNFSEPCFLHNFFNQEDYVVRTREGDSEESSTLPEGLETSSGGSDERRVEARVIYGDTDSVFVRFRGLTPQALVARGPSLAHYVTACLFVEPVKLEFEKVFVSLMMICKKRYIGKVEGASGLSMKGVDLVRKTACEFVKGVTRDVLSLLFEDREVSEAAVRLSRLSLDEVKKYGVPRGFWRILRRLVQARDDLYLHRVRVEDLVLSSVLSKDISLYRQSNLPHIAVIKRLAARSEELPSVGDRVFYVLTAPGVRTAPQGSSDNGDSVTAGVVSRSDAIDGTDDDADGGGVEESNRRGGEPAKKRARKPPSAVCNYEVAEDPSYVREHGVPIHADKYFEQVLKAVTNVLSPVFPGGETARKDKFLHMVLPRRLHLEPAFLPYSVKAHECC

| Compound | EC50 (Human betaherpesvirus 5 [1]) | EC50 (Human betaherpesvirus 5 [2]) | MCC at 72 h [3] | Activity (Human betaherpesvirus 5 [4]) | EC50 (Murid betaherpesvirus 1) | EC50 (Human alphaherpesvirus 3 [5]) | EC50 (Human betaherpesvirus 5 [6]) | EC50 (Human betaherpesvirus 5 [7]) | EC50 (Human betaherpesvirus 5 [8]) | EC50 (Human betaherpesvirus 5 [9]) | EC50 (Human betaherpesvirus 5 [10]) | EC50 (Human betaherpesvirus 5 [11]) | EC50 (Human betaherpesvirus 5 [12]) | EC50 (Human betaherpesvirus 5 [13]) | Activity (Human alphaherpesvirus 1) | CC50 at 72 h [14] | Activity (Human alphaherpesvirus 2) | EC50 (Human alphaherpesvirus 3 [15]) | Activity (Vaccinia virus) | further results |
| --- | --- | --- | --- | --- | --- | --- | --- | --- | --- | --- | --- | --- | --- | --- | --- | --- | --- | --- | --- | --- |
| Cc1cn([C@@H]2O[C@H](CO[Si](C)(C)C(C)(C)C(C)C)[C@@]3(OS(=O)(=O)C=C3NC(=O)NC(=O)c3ccccc3)[C@H]2O[Si](C)(C)C(C)(C)C(C)C)c(=O)n(C)c1=O | 1500 nM | 1200 nM | ≥ 100 µM | inactive | 540 nM | 11000 nM | 3.3 µg/mL (≈ 4.09 µM) | 2.6 µg/mL (≈ 3.22 µM) | 5.6 µg/mL (≈ 6.94 µM) | 2.7 µg/mL (≈ 3.35 µM) | 2.7 µg/mL (≈ 3.35 µM) | 5.5 µg/mL (≈ 6.81 µM) | 2.9 µg/mL (≈ 3.59 µM) | 5.7 µg/mL (≈ 7.06 µM) | inactive | > 50000 nM | inactive | 11000 nM | inactive |  |
| Cc1cn([C@@H]2O[C@H](CO[Si](C)(C)C(C)(C)C(C)C)[C@@]3(OS(=O)(=O)C=C3NC(=O)NC(=O)c3ccccc3)[C@H]2O[Si](C)(C)C(C)(C)C)c(=O)n(C)c1=O | 1400 nM | 1100 nM | ≥ 100 µM | inactive | 660 nM | 11000 nM | 0.9 µg/mL (≈ 1.16 µM) | 1 µg/mL (≈ 1.28 µM) | 3.1 µg/mL (≈ 3.98 µM) | 0.78 µg/mL (≈ 1 µM) | 1.1 µg/mL (≈ 1.41 µM) | 0.86 µg/mL (≈ 1.1 µM) | 0.67 µg/mL (≈ 0.86 µM) | 1.3 µg/mL (≈ 1.67 µM) | inactive | > 50000 nM | inactive | 11000 nM | inactive | Activity (Human betaherpesvirus 5 [16]): inactive |
| O=C(O)P(=O)(O)O [FOSCARNET] |  |  |  |  |  |  | 17 µg/mL (≈ 135 µM) | 14 µg/mL (≈ 111 µM) | 35 µg/mL (≈ 278 µM) | 135 µg/mL (≈ 1070 µM) | 37 µg/mL (≈ 294 µM) | 34 µg/mL (≈ 270 µM) | 29 µg/mL (≈ 230 µM) | 31 µg/mL (≈ 246 µM) |  |  |  |  |  | Activity [17]: Active |
| Cc1cn([C@@H]2O[C@H](CO[Si](C)(C)C(C)(C)C)[C@@]3(OS(=O)(=O)C=C3NC(=O)NC(=O)c3ccccc3)[C@H]2O[Si](C)(C)C(C)(C)C)c(=O)n(C)c1=O | 2400 nM | 11000 nM | ≥ 80 µM | inactive |  |  |  |  |  |  |  |  |  |  |  | > 200000 nM |  |  |  |  |
